Screening data: PubChem, several laboratories
GRK2 aptamer HTS = blocks RNA aptamer binding to human GRK2; bead flow cytometry, FAM-aptamer displacement from GRK2; inhibition of aptamer binding, % at 10 µM; 330,000 tested, 0.59% active;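 active means inhibition of aptamer binding above 40%, roughly 3 SD of noise, on plates passing a quality check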;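 further: median bead fluorescence of bound FAM aptamer so fluorescent compounds give negative values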
DDE Tn7 FP inh = DD(E)-Tn7 binding inhibition, primary FP screen. FP displacement of FITC-Tn7 peptide from fibrin DD(E); 0% = median of compound wells per plate. P02675. AID 720508. 370,000 tested, 0.13% active. inhibition, % at 8.3 µM;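 active means inhibition above the mean of compounds falling within the control limits plus 3 SD of them, cut at about 14% in these data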;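 further: 0% = plate median of compound wells and 100% = 10 µM Aha-Tn7 peptide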
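System: human fibrin DD(E); quantity: Fibrin-DD(E) at 2 µM final; also added: fluorescent Tn7 probe at 0.1 µM; compound dosing: single nominal test concentration of 8.3 µM per compound; schedule: 10 min preincubation, 3 h with tracer, room temperature; detection: fluorescence polarization of the labelled Tn7 tracer; repeats: one replicate per compound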
CAL PDZ FP-1 = inhibitors of human CAL PDZ peptide binding | purified CAL PDZ, TMR-peptide fluorescence polarization, 1 h | inhibition, % at 20 µM | Q9HD26 | 330,000 tested, 0.02% active;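 active means highest replicate inhibition of at least 40%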;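 further: plate controls were DMSO neutral control wells for no effect and unlabeled competitor peptide control wells for full effect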
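Test system: purified CerCALP PDZ construct; Compound dosing: one concentration, 20 µM compound; Also added: TMR-labelled reporter peptide T*-PRC34 bound in PDZ groove; Read-out: inhibition from polarization loss; Controls: unlabelled peptide and DMSO controls; Signal: FP readout, S and P plane fluorescence; Incubation: 1 h at RT.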
CAL PDZ FP-2 = blocks peptide binding to the human CAL PDZ domain. Q9HD26. purified CAL PDZ, TMR-peptide fluorescence polarization, 1 h. inhibition, % at 24.9 µM. 300,000 tested, 0.92% active. AID 602252;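 active means mean inhibition of at least 30% with at least half of replicates also reaching 30%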;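 further: 0% = DMSO neutral control and 100% = excess unlabeled competitor peptide PRC23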
ARNT TACC3 PPI = disrupts binding between human ARNT and TACC3. AID 623870. 390,000 tested, 0.66% active. AlphaScreen His-ARNT PAS-B/GST-TACC3 binding, luminescence; TACC3 fragment carries E629A point mutation. inhibition, % at 9.99 µM. Q9Y6A5;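 active means mean inhibition of replicates at least 50% and at least half of replicates each reaching 50%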;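 further: 0% = complete ARNT plus TACC3 wells and 100% = ARNT alone without TACC3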
DDE Tn6 FP inh = DD(E)-Tn6 binding inhibition, primary FP screen; P02675; Fibrin DD(E) TRITC-Tn6 fluorescence polarization displacement; inhibition, % at 8.3 µM; 370,000 tested, 0.21% active; AID 720509;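 active means inhibition above a per-campaign cutoff: mean of compounds within control limits plus 3 SD, cut at about 15% in these data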;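 further: 0% = median of all compound wells on the plate and 100% = blocking peptide control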
* hit, by the source's call; · = no result given. Hits are enriched below; roughly 1.8% of the tested compounds scored in any of these assays.

SMILES	GRK2 aptamer HTS	DDE Tn7 FP inh	CAL PDZ FP-1	CAL PDZ FP-2	ARNT TACC3 PPI	DDE Tn6 FP inh
O=c1c2ccccc2nc(-c2ccccc2)n1O	4	10	0	·	-3	16*
COc1cccc(NC(=O)Cn2nnc(C(=O)NCCc3ccccc3)c2N)c1	0	1	-1	-2	12	-5
COc1cccc(NC(=O)CSc2nc3ccsc3c(=O)n2-c2ccc(C(=O)O)cc2)c1	2	-3	-1	44*	0	3
C=C(C)C(=O)Nc1cccnc1Oc1ccc(F)cc1	0	-10	0	112*	0	7
Cn1c(CC(=O)Nc2ccccc2F)nnc1SCC(=O)Nc1nncs1	4	-7	-2	-3	·	-1
O=C(Nc1cccnc1)C1CCCN(c2ncnc3c2nc2n3CCCCC2)C1 (stereo not given)	0	2	-2	·	-4	-8
COc1ccccc1CNC(=O)C[C@H]1C[C@@H]2c3cc(NS(C)(=O)=O)ccc3O[C@@H]2[C@@H](CO)O1	·	·	·	·	-8	·
Cc1ccc(C(=O)Nc2nnc(CC(=O)N/N=C/c3ccc(O)c(O)c3)s2)cc1	62*	-9	-1	-2	-29	4
COCC(=O)Nc1ccc2c(c1)C(=O)N(C)[C@H]1CC[C@H](CC(=O)Nc3cccc(C)c3)O[C@@H]1CO2	·	·	·	·	0	·
COc1cccc(S(=O)(=O)Nc2ccc3c(c2)OC[C@@H](C)N(Cc2ccccc2F)C[C@H](C)[C@H](OC)CN(C)C3=O)c1	·	·	·	·	13	·
COc1cccc(C2=Nn3c(nnc3-c3ccccc3O)SC2)c1	4	0	-1	10	0	-1
CN1C(=S)SC(/[N+]([O-])=C\c2ccccc2)C1(C)C (stereo not given)	0	2	-4	-5	-1	2
COc1cccc(S(=O)(=O)N[C@@H]2CC[C@H](CC(=O)NCc3ccncc3)O[C@@H]2CO)c1	·	·	·	·	4	·
Cc1ccsc1CN(C)CC(=O)NCC(=O)Nc1ccc(F)cc1	1	-3	-1	·	-45	2
CCN1C(=O)CC(N2CCC(C(=O)N3CCOCC3)CC2)C1=O (stereo not given)	0	16*	-1	-7	-4	7
CN1C(=S)SC(/[N+]([O-])=C/c2cccnc2)C1(C)C (stereo not given)	0	0	·	31*	3	-3
COc1cccc(NC(=S)NNC(=O)C(C)n2nc(C)c([N+](=O)[O-])c2C)c1 (stereo not given)	0	6	0	-1	-5	2
NC(=O)[C@@H]1[C@H]2C(=O)O[C@H](c3ccccc3)[C@H](c3ccccc3)N2[C@H](c2ccccc2OCCO)[C@@]12C(=O)Nc1ccccc12	·	·	·	·	12	·
CN(C)C(=O)C[C@H]1CC[C@@H](NS(=O)(=O)c2ccccc2)[C@H](CO)O1	·	·	·	·	-2	·
CCN(C(=O)CCCC(=O)N(CC)c1ccccc1)c1ccccc1	0	-4	-1	63*	-4	5
CC(=O)Nc1ccc(NCC(=O)c2ccccc2)cc1	2	3	-1	50*	-2	-3
O=C(NCc1ccc2c(c1)OCO2)c1ccc(Cl)nc1	0	-1	0	99*	-2	3
Cc1noc(/C=C/N(C)C)c1S(=O)(=O)N1CCCC(C(=O)NCc2ccc(F)cc2)C1 (stereo not given)	0	·	·	·	·	·
COc1ccccc1N1CCN(S(=O)(=O)c2ccc3c(c2)CCC(=O)N3)CC1	·	5	·	·	·	0
COc1ccc(CNC(=O)CN2C(=O)NC(C)(c3cccc4ccccc34)C2=O)cc1OC (stereo not given)	0	1	-1	41*	1	-5
O=C(NNS(=O)(=O)c1ccc(F)cc1)c1ccccc1	0	-2	0	2	3	-5
COc1ccc(C(CNC(=O)c2ccc(NS(=O)(=O)c3ccc(F)c(C)c3)cc2)N2CCCC2)cc1 (stereo not given)	·	-5	-3	55*	3	5
